Reference: ChEMBL document CHEMBL1137780, “Isocombretastatins a versus combretastatins a: the forgotten isoCA-4 isomer as a highly promising cytotoxic and antitubulin agent” (J Med Chem, 2009)
The source made the active and inactive calls. The calls are words filed in the database; no cut-off is given here.

Assays:
MDA-MB-231 = assay: Cytotoxicity against human MDA-MB-231 cells after 72 hrs; assay type: functional, cell-based; details: MDA-MB-231, 72 h
In short: (§1)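 Human K562 (chronic myelogenous leukemia) or MDA-MB231 (breast cancer) cells exposed to compound for 72 h; IC50 taken as concentration reducing cell growth by 50%, averaged over three experiments.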

[1] = Inhibition of tubulin polymerization assessed as blockade of microtubule assembly
K562 [2] = assay: Cytotoxicity against human K562 cells after 72 hrs; assay type: functional, cell-based; details: K562, 72 h; in short: as §1
HCT-116 [3] = assay: Cytotoxicity against human HCT116 cells after 72 hrs; assay type: functional, cell-based; details: HCT-116, 72 h
In short: (§2)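 Human tumour cell lines (H1299 non-small-cell lung carcinoma, HCT116 colon carcinoma) were exposed to the test drug for 72 h. IC50 is the concentration that reduced cell growth by 50%, taken as the average of three experiments.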

[4] = Cytotoxicity against human H1299 cells after 72 hrs; assay type: functional, cell-based; details: NCI-H1299, 72 h; in short: as §2
P388 = assay: Cytotoxicity against mouse P388 cells; assay type: functional; details: read-out: ED50 (the source's name)
NCI-H460 [5] = assay: Cytotoxicity against human H460 cells; assay type: functional, cell-based
NCI-H460 [6] = assay: Ratio of IC50 of drug to IC50 for combretastatin CA-4 against human H460 cells; assay type: functional
[7] = Cytotoxicity against human NCI60 cells; assay type: functional
Colon 26 = assay: Ratio of IC50 of drug to IC50 for combretastatin CA-4 against mouse Colon 26 cells; assay type: functional
K562 [8] = assay: Cell cycle arrest in human K562 cells assessed as increase in G2/M phase accumulation after 24 hrs; assay type: functional, cell-based
In short: (§3)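 K562 leukemia cells cultured 24 h with increasing concentrations of test agent; DNA content measured by propidium iodide staining and flow cytometry to give cell-cycle phase distribution (G1, S, G2/M).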

K562 [9] = assay: Cell cycle arrest in human K562 cells assessed as decrease in S phase accumulation after 24 hrs; assay type: functional, cell-based; in short: as §3
K562 [10] = assay: Cell cycle arrest in human K562 cells assessed as decrease in G1 phase accumulation after 24 hrs; assay type: functional, cell-based; in short: as §3
HCT-116 [11] = assay: Ratio of IC50 of drug to IC50 for combretastatin CA-4 against human HCT116 cells; assay type: functional

Structure (SMILES)	IC50 (MDA-MB-231)	IC50 ([1]; read-out: IC50)	IC50 (K562 [2])	IC50 (HCT-116 [3])	IC50 [4]	other results
COc1ccc(C(=O)c2cc(OC)c(OC)c(OC)c2)cc1O [PHENSTATIN]	28 nM	2000 nM	41 nM	33 nM	21 nM	–
C=C(c1cc(OC)c(OC)c(OC)c1)c1ccc(OC)c(O)c1O	820 nM	2100 nM	750 nM	850 nM	2000 nM	–
COc1cc2c(c(OC)c1OC)-c1ccc(OC)c(=O)cc1[C@@H](NC(C)=O)CC2 [COLCHICINE]	26 nM	2100 nM	29 nM	32 nM	30 nM	–
C=C(c1ccc(OC)c(O)c1)c1cc(OC)c2c(c1)OCO2	48 nM	3400 nM	38 nM	38 nM	32 nM	–
C=C(c1ccc(OC)c(OC)c1)c1cc(O)c(OC)c(OC)c1	3000 nM	–	3100 nM	2800 nM	5000 nM	IC50 [1]: Not Active
COc1ccc(/C=C\c2cc(O)c(OC)c(OC)c2)cc1O	–	–	–	–	–	EC50 (P388): 26 nM
COc1ccc(/C(F)=C(/F)c2cc(OC)c(OC)c(OC)c2)cc1O	–	–	–	–	–	Activity (NCI-H460 [5]): Active; Ratio IC50 (NCI-H460 [6]): 1.6
COc1ccc(/C=C\c2cc(OC)c(OC)c(OC)c2)cc1O [COMBRETASTATIN A4]	3 nM	–	3.6 nM	2.3 nM	5 nM	GI50 [7]: 3.2 nM
C=C(c1ccc(OC)c(O)c1)c1cc(O)c(OC)c(OC)c1	8 nM	5000 nM	52 nM	34 nM	25 nM	–
COc1ccc(/C=C(/C#N)c2cc(OC)c(OC)c(OC)c2)cc1O	–	–	–	–	–	Ratio IC50 (Colon 26): 1.3
COc1ccc(/C=C\c2cc(OC)c(OC)c(OC)c2)c(O)c1O [COMBRETASTATIN A-1]	–	–	–	–	–	GI50 [7]: 16.2 nM
COc1ccc(/C=C\c2cc(O)c(OC)c(OC)c2)cc1OC	–	–	–	–	–	EC50 (P388): 900 nM
C=C(c1ccc(OC)c(O)c1)c1cc(OC)c(OC)c(OC)c1	4 nM	2200 nM	5 nM	2.5 nM	5 nM	Activity (K562 [8]): Dose-dependent effect; Activity (K562 [9]): Active; Activity (K562 [10]): Active
COc1ccc(/C(=C/C#N)c2cc(OC)c(OC)c(OC)c2)cc1O (mixture of isomers)	–	4300 nM	–	3 nM	–	Ratio IC50 (HCT-116 [11]): 1.3
COc1ccc(/C=C\c2cc(OC)c3c(c2)OCO3)cc1O [Combretastatin A-2]	–	–	–	–	–	GI50 [7]: 31.6 nM
COc1ccc(C(=C(F)F)c2cc(OC)c(OC)c(OC)c2)cc1O	–	2500 nM	–	–	–	Activity (NCI-H460 [5]): Active; Ratio IC50 (HCT-116 [11]): 2.6
